{"source": "ChEMBL document CHEMBL1240328", "about": "“Selective compounds define Hsp90 as a major inhibitor of apoptosis in small-cell lung cancer” (Nat Chem Biol, 2007)", "key": {"[1]": {"biological_target": "Heat shock protein HSP 90-beta (Homo sapiens) (UniProt P08238)", "sequence (P08238 whole entry)": "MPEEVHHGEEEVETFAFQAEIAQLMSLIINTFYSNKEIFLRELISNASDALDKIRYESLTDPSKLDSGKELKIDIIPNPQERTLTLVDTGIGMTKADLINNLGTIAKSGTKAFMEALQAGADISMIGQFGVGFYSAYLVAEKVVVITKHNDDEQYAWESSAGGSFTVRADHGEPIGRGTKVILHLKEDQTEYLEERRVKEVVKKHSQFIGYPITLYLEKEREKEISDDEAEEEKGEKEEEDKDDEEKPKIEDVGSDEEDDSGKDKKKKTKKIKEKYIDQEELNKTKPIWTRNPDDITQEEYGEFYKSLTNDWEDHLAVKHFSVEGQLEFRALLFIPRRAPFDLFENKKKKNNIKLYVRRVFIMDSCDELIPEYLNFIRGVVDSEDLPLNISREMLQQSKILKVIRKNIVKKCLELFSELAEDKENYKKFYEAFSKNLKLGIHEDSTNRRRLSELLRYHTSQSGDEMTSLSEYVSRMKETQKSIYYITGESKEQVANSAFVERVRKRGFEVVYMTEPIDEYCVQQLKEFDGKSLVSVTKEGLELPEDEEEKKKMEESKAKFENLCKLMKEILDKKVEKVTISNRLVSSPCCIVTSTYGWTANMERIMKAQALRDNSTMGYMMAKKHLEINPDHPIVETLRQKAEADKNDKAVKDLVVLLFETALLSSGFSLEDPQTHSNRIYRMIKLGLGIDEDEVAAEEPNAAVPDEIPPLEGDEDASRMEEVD", "test": "Inhibition of HSP90-mediated antiapoptotic activity in human NCI-H526 cells assessed as increase in caspase-3 activity at 10 uM after 24 hrs by Western blot analysis", "assay_type": "cell-based"}, "[2]": {"biological_target": "Heat shock protein HSP 90-beta (Homo sapiens) (UniProt P08238)", "test": "Inhibition of HSP90-mediated antiapoptotic activity in human NCI-H526 cells assessed as induction of caspase-3 cleavage at 10 uM after 72 hrs by fluorescence assay in presence of caspase-9 inhibitor Z-LEHD-FMK", "assay_type": "cell-based"}, "[3]": {"biological_target": "Heat shock protein HSP 90-beta (Homo sapiens) (UniProt P08238)", "test": "Inhibition of HSP90-mediated antiapoptotic activity in human NCI-H526 cells assessed as disruption of protein-Apaf-1 complex at 20 uM after 24 hrs by Western blot analysis", "assay_type": "cell-based", "procedure,_shortened": "(§1)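 NCI-H526 cells treated for 24 h with vehicle or inhibitors (20 µM or 50 µM). Proteins isolated with Apaf-1-specific antibody and whole lysates analysed by western blot. n = 3.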"}, "[4]": {"biological_target": "Heat shock protein HSP 90-beta (Homo sapiens) (UniProt P08238)", "test": "Inhibition of HSP90-mediated antiapoptotic activity in human MCF7 cells assessed as induction of PARP cleavage at 400 uM after 24 hrs by Western blot analysis", "assay_type": "cell-based"}, "[5]": {"biological_target": "Heat shock protein HSP 90-beta (Homo sapiens) (UniProt P08238)", "test": "Inhibition of HSP90-mediated antiapoptotic activity in human NCI-H526 cells assessed as induction of PARP cleavage at 10 uM after 72 hrs by fluorescence assay in presence of caspase-9 inhibitor Z-LEHD-FMK", "assay_type": "cell-based"}, "[6]": {"biological_target": "Heat shock protein HSP 90-beta (Homo sapiens) (UniProt P08238)", "test": "Inhibition of HSP90-mediated antiapoptotic activity in human NCI-H526 cells assessed as induction of PARP cleavage at 10 uM after 24 hrs by Western blot analysis", "assay_type": "cell-based", "procedure,_shortened": "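NCI-H526 cells at 60–70% confluence were exposed to drug or DMSO for 24 h. Lysed in 50 mM Tris pH 7.4, 150 mM NaCl, 1% NP-40, with protein measured by BCA. 20–100 µg run on SDS-PAGE and blotted to nitrocellulose. Probed with cleaved-protein antibodies and peroxidase secondary at 1:5,000, with β-actin as loading control.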"}, "[7]": {"biological_target": "Heat shock protein HSP 90-beta (Homo sapiens) (UniProt P08238)", "test": "Inhibition of HSP90-mediated antiapoptotic activity in human MCF7 cells assessed as induction of caspase-9 cleavage at 400 uM after 24 hrs by Western blot analysis", "assay_type": "cell-based"}, "[8]": {"biological_target": "Heat shock protein HSP 90-beta (Homo sapiens) (UniProt P08238)", "test": "Inhibition of HSP90-mediated antiapoptotic activity in human NCI-H187 cells assessed as subG1 accumulation at 15 uM after 72 hrs by propidium iodide staining-based flow cytometry", "assay_type": "cell-based", "procedure,_shortened": "(§2)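 SCLC cells treated for 72 h with graded doses. Mitochondrial membrane potential read by flow cytometry after JC-1 staining, with green-only emission indicating depolarization. Sub-G1 DNA content read after propidium iodide staining. CCCP used as positive control. n = 3 repeat experiments.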"}, "[9]": {"system": "SK-BR-3", "test": "Inhibition of HSP70-mediated antiapoptotic activity in human SKBR3 cells assessed as release of Apaf-1 from chaperon complex after 24 hrs by Western blot analysis", "assay_type": "cell-based", "procedure,_shortened": "(§3)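 SKBr3 cells were treated for 24 h. Lysates were probed by western blot for caspase-3 and PARP cleavage. Apaf-1 complexes were pulled down with Apaf-1 antibody (with control IgG) and immunoblotted.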"}, "[10]": {"biological_target": "Heat shock protein HSP 90-beta (Homo sapiens) (UniProt P08238)", "test": "Inhibition of HSP90-mediated antiapoptotic activity in human NCI-H69 cells assessed as increase in apoptotic cell population at 0.2 to 1 uM after 72 hrs by FACS analysis relative to control", "assay_type": "cell-based"}, "[11]": {"biological_target": "Heat shock protein HSP 90-beta (Homo sapiens) (UniProt P08238)", "test": "Inhibition of HSP90-mediated antiapoptotic activity in human NCI-N417 cells assessed as mitochondrial membrane depolarization at 5 uM after 96 hrs by JC-1 staining-based flow cytometry", "assay_type": "cell-based", "settings": "NCI-H417", "procedure,_shortened": "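Mitochondrial membrane potential was measured by JC-1 staining and flow cytometry. Depolarization was scored as a shift to cells emitting only green fluorescence. The mitochondrial uncoupler CCCP served as positive control.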"}, "[12]": {"biological_target": "Heat shock protein HSP 90-beta (Homo sapiens) (UniProt P08238)", "test": "Inhibition of HSP90-mediated antiapoptotic activity in human NCI-H526 cells assessed as subG1 accumulation at 2.5 uM after 72 hrs by propidium iodide staining-based flow cytometry", "assay_type": "cell-based", "procedure,_shortened": "as §2"}, "[13]": {"system": "NCI-H526", "test": "Inhibition of HSP70-mediated antiapoptotic activity in human NCI-H526 cells assessed as induction of PARP cleavage after 24 hrs by Western blot analysis", "assay_type": "cell-based", "procedure,_shortened": "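NCI-H526 cells were treated for 24 h. PARP and caspase-3 cleavage were read by western blot of lysates in Tris/NaCl/NP-40 buffer. Apaf-1 complexes were immunoprecipitated with Apaf-1 antibody, using control IgG, then blotted.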"}, "[14]": {"system": "SK-BR-3", "test": "Inhibition of HSP70-mediated antiapoptotic activity in human SKBR3 cells assessed as induction of PARP cleavage after 24 hrs by Western blot analysis", "assay_type": "cell-based", "procedure,_shortened": "as §3"}, "[15]": {"biological_target": "Heat shock protein HSP 90-beta (Homo sapiens) (UniProt P08238)", "test": "Inhibition of HSP90-mediated antiapoptotic activity in human NCI-H526 cells assessed as disruption of protein-Apaf-1 complex at 50 uM after 24 hrs by Western blot analysis", "assay_type": "cell-based", "procedure,_shortened": "as §1"}, "[16]": {"biological_target": "Heat shock protein HSP 90-beta (Homo sapiens) (UniProt P08238)", "test": "Inhibition of HSP90-mediated antiapoptotic activity in human NCI-N417 cells assessed as subG1 accumulation at 5 uM after 72 hrs by propidium iodide staining-based flow cytometry", "assay_type": "cell-based", "settings": "NCI-H417", "procedure,_shortened": "(§4)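 Asynchronously growing cells were treated with compound, stained with propidium iodide and analysed by flow cytometry. The read-out was the percentage of cells with sub-G1 DNA content.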"}, "[17]": {"biological_target": "Heat shock protein HSP 90-beta (Homo sapiens) (UniProt P08238)", "test": "Inhibition of HSP90-mediated antiapoptotic activity in human NCI-H187 cells assessed as subG1 accumulation at 2.5 uM after 72 hrs by propidium iodide staining-based flow cytometry", "assay_type": "cell-based", "procedure,_shortened": "as §2"}, "[18]": {"biological_target": "Heat shock protein HSP 90-beta (Homo sapiens) (UniProt P08238)", "test": "Inhibition of HSP90-mediated antiapoptotic activity in human NCI-H526 cells assessed as release of Apaf-1 from chaperon complex at 20 uM after 1 hr by Western blot analysis", "assay_type": "cell-based", "procedure,_shortened": "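NCI-H526 cells treated with 20 µM for the indicated times. Complexes immunoprecipitated with Apaf-1 or caspase-9 antibodies, with control IgG alongside. Co-precipitated proteins identified by western blot.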"}, "[19]": {"biological_target": "Heat shock protein HSP 90-beta (Homo sapiens) (UniProt P08238)", "test": "Inhibition of HSP90-mediated antiapoptotic activity in human NCI-H187 cells assessed as subG1 accumulation at 5 uM after 72 hrs by propidium iodide staining-based flow cytometry", "assay_type": "cell-based", "procedure,_shortened": "as §2"}, "[20]": {"biological_target": "Heat shock protein HSP 90-beta (Homo sapiens) (UniProt P08238)", "test": "Inhibition of HSP90-mediated antiapoptotic activity in human NCI-N417 cells assessed as subG1 accumulation at 25 uM after 72 hrs by propidium iodide staining-based flow cytometry", "assay_type": "cell-based", "settings": "NCI-H417", "procedure,_shortened": "as §4"}, "[21]": {"system": "SK-BR-3", "test": "Inhibition of HSP70-mediated antiapoptotic activity in human SKBR3 cells assessed as induction of caspase-3 cleavage after 24 hrs by Western blot analysis", "assay_type": "cell-based", "procedure,_shortened": "as §3"}, "[22]": {"biological_target": "Heat shock protein HSP 90-beta (Homo sapiens) (UniProt P08238)", "test": "Inhibition of HSP90-mediated antiapoptotic activity in human SKBR3 cells assessed as induction of caspase-9 cleavage at 20 uM after 24 hrs by Western blot analysis", "assay_type": "cell-based", "settings": "SK-BR-3", "procedure,_shortened": "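SKBr3 cells at 60–70% confluence were exposed to drug or DMSO vehicle. Lysis was in 50 mM Tris pH 7.4, 150 mM NaCl, 1% NP-40, with protein measured by BCA. Lysates of 20–100 µg were run on SDS-PAGE, blotted to nitrocellulose, probed with primary antibodies and detected with a peroxidase-conjugated secondary (1:5,000). Loading was checked with β-actin or PI(3)K p85.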"}, "[23]": {"system": "SK-BR-3", "test": "Inhibition of HSP70-mediated antiapoptotic activity in human SKBR3 cells assessed as induction of cell growth arrest after 72 hrs by propidium iodide staining-based flow cytometry"}, "[24]": {"biological_target": "Heat shock protein HSP 90-beta (Homo sapiens) (UniProt P08238)", "test": "Inhibition of HSP90-mediated antiapoptotic activity in human MCF7 cells assessed as induction of cell growth arrest at 20 uM after 24 hrs by propidium iodide staining-based flow cytometry"}, "[25]": {"biological_target": "Heat shock protein HSP 90-beta (Homo sapiens) (UniProt P08238)", "test": "Inhibition of HSP90-mediated antiapoptotic activity in human SKBR3 cells assessed as induction of cell growth arrest at 100 uM after 24 hrs by propidium iodide staining-based flow cytometry", "settings": "SK-BR-3"}}, "note": "Activity calls are given as the source filed them. The calls are words filed in the database; no cut-off is given here.", "data": [{"compound": "O=CN1CC/C(=C/c2ccc3c(c2)OCO3)C1=O", "values": [{"measurement": "Activity", "setting": "[1]", "result": "inactive"}, {"measurement": "Activity", "setting": "[2]", "result": "inactive"}, {"measurement": "Activity", "setting": "[3]", "result": "inactive"}, {"measurement": "Activity", "setting": "[4]", "result": "inactive"}, {"measurement": "Activity", "setting": "[5]", "result": "inactive"}, {"measurement": "Activity", "setting": "[6]", "result": "inactive"}, {"measurement": "Activity", "setting": "[7]", "result": "inactive"}, {"measurement": "Activity", "setting": "[8]", "result": "inactive"}, {"measurement": "inhibition", "setting": "[9]", "result": "inactive"}, {"measurement": "Activity", "setting": "[10]", "result": "inactive"}, {"measurement": "Activity", "setting": "[11]", "result": "inactive"}, {"measurement": "Activity", "setting": "[12]", "result": "inactive"}, {"measurement": "inhibition", "setting": "[13]", "result": "inactive"}, {"measurement": "inhibition", "setting": "[14]", "result": "Active"}, {"measurement": "Activity", "setting": "[15]", "result": "inactive"}, {"measurement": "Activity", "setting": "[16]", "result": "inactive"}, {"measurement": "Activity", "setting": "[17]", "result": "inactive"}, {"measurement": "Activity", "setting": "[18]", "result": "inactive"}, {"measurement": "Activity", "setting": "[19]", "result": "inactive"}, {"measurement": "Activity", "setting": "[20]", "result": "inactive"}, {"measurement": "inhibition", "setting": "[21]", "result": "Active"}, {"measurement": "Activity", "setting": "[22]", "result": "inactive"}, {"measurement": "inhibition", "setting": "[23]", "result": "Active"}, {"measurement": "Activity", "setting": "[24]", "result": "inactive"}, {"measurement": "Activity", "setting": "[25]", "result": "Active"}]}]}
